Data from ChEMBL document CHEMBL1124212, “Synthesis of novel 3-substituted beta-carbolines as benzodiazepine receptor ligands: probing the benzodiazepine receptor pharmacophore” (J Med Chem, 1988).
pIC50: −log10 of the molar value.

Tests used:
[1] = biological target: GABA-A receptor; anion channel; experiment: In vitro inhibition of binding to the benzodiazepine receptor in rat cerebral cortical membrane using [3H]diazepam as radioligand; type: cell membranes
Summary of the method: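 Rat cerebral cortex homogenized in 50 mM Tris-HCl, pH 7.4, spun at 20000g for 20 min at 4 °C, and washed three times. Nonspecific binding was measured with 10 μM flunitrazepam (final). IC50 was estimated from Hill plots.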

Rattus norvegicus = organism: Rattus norvegicus; experiment: In vitro inhibition of [3H]diazepam binding to GABA-A benzodiazepine receptor of rat cerebral cortical membrane
Summary of the method: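 Rat cerebral cortex homogenized in 50 mM Tris-HCl, pH 7.4, spun at 20000g for 20 min at 4 °C, and washed three times. […] Nonspecific binding was measured with 10 μM flunitrazepam (final). IC50 was estimated from Hill plots.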

Mus musculus [2] = experiment: Proconvulsant effect on mice 120 min after ip administration of a 25 mg/kg dose; type: functional; settings: route intraperitoneal
Summary of the method: (§1)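 Adult male mice (~25 g) given test drug or vehicle (0.1 mL of 20% diluted Emulphor in saline) ip at the stated dose, then challenged 15 or 120 min later with pentylenetetrazole 40 mg/kg ip (in water). Animals watched 15 min after PTZ for clonic-tonic convulsions; % convulsing recorded; at least 10 animals per dose.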

Mus musculus [3] = experiment: Proconvulsant effect on mice 15 min after ip administration of a 10 mg/kg dose; type: functional; settings: route intraperitoneal; summary of the method: as §1
Mus musculus [4] = experiment: Proconvulsant effect on mice 15 min after ip administration of a 25 mg/kg dose; type: functional; settings: route intraperitoneal; summary of the method: as §1
Mus musculus [5] = experiment: Proconvulsant effect on mice 120 min after ip administration of a 10 mg/kg dose; type: functional; settings: route intraperitoneal
Summary of the method: (§2)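 Adult male mice (~25 g) were given drug ip in vehicle (20% diluted Emulphor in saline). They were challenged with pentylenetetrazole (40 mg/kg ip, in water) 15 or 120 min later. Animals were watched for 15 min for clonic-tonic convulsions, scored as % of animals convulsing, with at least 10 animals per dose.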

Mus musculus [6] = experiment: Proconvulsant effect on mice 15 min after ip administration of a 2.5 mg/kg dose; type: functional; settings: route intraperitoneal; summary of the method: as §2
Mus musculus [7] = experiment: Proconvulsant effect on mice 15 min after ip administration of a 20 mg/kg dose; type: functional; settings: route intraperitoneal; summary of the method: as §2
Mus musculus [8] = experiment: Proconvulsant effect on mice 15 min after ip administration of a 5 mg/kg dose; type: functional; settings: route intraperitoneal; summary of the method: as §2
Mus musculus [9] = experiment: Proconvulsant effect on mice 15 min after ip administration of at 1.25 mg/kg dose; type: functional; settings: route intraperitoneal; summary of the method: as §2

SMILES	pIC50 [1]	further results
c1ccc(CNc2cc3c(cn2)[nH]c2ccccc23)cc1		IC30 (Rattus norvegicus): 1.28 µM
COC(=O)c1cc2c3ccccc3n(C)c2cn1	< 4.30	
COC(=O)c1cc2ccccc2cn1	4.88	
Oc1cc2c3ccccc3nc-2c[nH]1	5.40	
CCOC(=O)c1cc2c(cn1)sc1ccccc12	6.01	
c1ccc2c(c1)[nH]c1c2ccc2[nH]c3ccccc3c21	5.72	
CCOC(=O)c1cc2c(cn1)[nH]c1ccccc12		Convulsion (Mus musculus [2]): 30%; Convulsion (Mus musculus [3]): 33%; Convulsion (Mus musculus [4]): 96%
S=C=Nc1cc2c3ccccc3nc-2c[nH]1	8.10	
Cn1c2ccccc2c2c3[nH]c4ccccc4c3ncc21	5.93	
O=[N+]([O-])c1cc2c3ccccc3nc-2c[nH]1	6.90	
c1ccc2c(c1)[nH]c1cnccc12 [NORHARMANE]	5.79	
COC(=O)c1cc2c(cn1)[nH]c1ccccc12 [BETA-CCM]	8.30	

The next lines start with results.

pIC50 [1]	SMILES	further results
7.96	CCCOc1cc2c(cn1)[nH]c1ccccc12	
7.35	Clc1cc2c(cn1)[nH]c1ccccc12	
6.91	COc1cc2c(cn1)[nH]c1ccccc12	
7.62	CCOc1cc2c(cn1)[nH]c1ccccc12	Convulsion (Mus musculus [5]): 60%; Convulsion (Mus musculus [3]): 84%; Convulsion (Mus musculus [6]): 40%; Convulsion (Mus musculus [7]): 100%; Convulsion (Mus musculus [8]): 50%; Convulsion (Mus musculus [9]): 30%
